Compound activity deposited in PubChem by several laboratories.
MrgX1 allo act – allosterically activates human MrgX1 receptor signaling; Q96LB2; MrgX1-HEK293, Fluo-4 calcium flux, FDSS; hits give high values; B-score at 10 µM; 0.63% of 310,000 active; AID 588675;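 active means plate-corrected calcium response at least 3 library SD above typical, normal starting fluorescence, not activating the receptor alone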;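 further: compound read alongside a low EC10 to EC30 dose of BAM8-22 agonist; peak minus trough fluorescence over baseline measured at the second addition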
Target sequence (Q96LB2 whole entry, looked up): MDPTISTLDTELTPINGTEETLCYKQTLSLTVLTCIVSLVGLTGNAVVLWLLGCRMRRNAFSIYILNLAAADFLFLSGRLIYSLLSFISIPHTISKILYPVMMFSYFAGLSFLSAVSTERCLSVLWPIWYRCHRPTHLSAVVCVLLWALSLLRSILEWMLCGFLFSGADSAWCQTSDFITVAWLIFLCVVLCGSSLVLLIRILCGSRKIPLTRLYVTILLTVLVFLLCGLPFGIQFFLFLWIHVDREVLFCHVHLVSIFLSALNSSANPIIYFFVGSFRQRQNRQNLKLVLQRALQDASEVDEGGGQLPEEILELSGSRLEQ
MrgX1 antag – antagonists of human MrgX1 receptor. Q96LB2. MRGX1-HEK293 calcium flux, Fluo-4, BAM8-22 antagonism; hits give low values. B-score at 10 µM. 1.3% of 310,000 active. AID 588676;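 active means calcium-response B-score plate-corrected more than 3 library SD below zero, starting fluorescence within 5 deviations, no agonist response on first addition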;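 further: peak minus trough fluorescence over baseline after final BAM8-22 challenge near maximal dose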
MrgX1 ag – human MrgX1 receptor agonism, primary screen | AID 588627 | Q96LB2 | MrgX1-HEK293 cells, Fluo-4 calcium fluorescence, agonist mode; hits give high values | B-score at 10 µM | 0.44% of 310,000 active;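 active means calcium response B-score plate-corrected fluorescence ratio at least 3 library SD, with starting fluorescence B-score inside 5 SD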
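times = overnight plating, then 30 min 37 °C plus 30 min room-temperature dye loading | assay system = stable human MrgX1 HEK293 cell line | input = fifteen thousand cells per well | signal = kinetic calcium dye fluorescence, Fluo-4 NW | dosing = compound delivered in addition one of three | read-out = B-scored fluorescence response ratio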
Cl transport mod – modulators of human KCC2 chloride dependent transport; Q9H2X9; KCC2 cells, thallium flux FluoZin-2 fluorescence; B-score of Tl+ flux slope (higher = more flux/activation; lower = inhibition) at 10 µM; 2.2% of 190,000 active;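 active means thallium flux slope and its plate-corrected score both differing from the plate sample mean at a set confidence after two filtering rounds, in either direction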;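 further: slope of fluorescence scaled to starting intensity during 10 to 20 s after thallium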
RGS4 block – inhibitors of human RGS4; B-score at 10 µM; P49798; 0.45% of 310,000 active; HEK293 M3R/RGS4 inducible, Fluo-4 calcium flux; hits give high values; triggered by carbachol at its EC20;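 active means B-score, a plate-corrected calcium signal, over three deviations above library mean, with baseline fluorescence within five deviations of library mean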;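 further: RGS4 expression induced by doxycycline in cells with stable M3 receptor; B-score is computed from the integrated fluorescence ratio over baseline after carbachol; higher B-score means a larger calcium signal and so more RGS4 inhibition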
Target sequence (P49798 whole entry, looked up): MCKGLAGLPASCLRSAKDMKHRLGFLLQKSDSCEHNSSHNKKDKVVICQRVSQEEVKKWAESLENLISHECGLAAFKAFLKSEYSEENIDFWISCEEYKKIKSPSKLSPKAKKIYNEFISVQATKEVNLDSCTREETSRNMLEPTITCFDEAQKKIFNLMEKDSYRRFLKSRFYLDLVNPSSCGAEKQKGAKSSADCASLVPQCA
RGS4 pot – RGS4 potentiation or activation; HEK293 M3R/inducible RGS4, carbachol calcium flux Fluo4; hits give low values; B-score at 10 µM; 0.92% of 310,000 active;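 active means B-score of the integrated calcium signal more than 4 SD below the library mean, with starting fluorescence not abnormally high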;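 further: negative B-score means reduced calcium response which marks RGS4 activation or potentiation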
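Also added: carbachol at ECmax as muscarinic agonist stimulus; Assay system: HEK293 cells with stable M3R and inducible RGS4; Timing: overnight RGS4 induction, 30 min dye load 37 °C, 20 min compound RT; Measured by: Fluo4-AM (2 µM) calcium-flux fluorescence, kinetic read.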
RGS4 block valid – RGS4 inhibitor validation; 65% of 1,700 active; HEK293 M3R/RGS4, carbachol calcium Fluo-4 fluorescence; carbachol added at its EC20; 0 = buffer wells, 100 = carbachol control; calcium response, % at 10 µM; AID 492999; shares compounds with RGS4 block;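 active means duplicate-averaged calcium response above the buffer-only control mean plus 5 SD of those controls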;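 further: integrated fluorescence ratio F max minus min over baseline F0; higher response in RGS4-induced cells means RGS4 inhibition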
RGS4 uninduced – checks RGS4 inhibitor effects in non-induced HEK293 M3R cells. shares compounds with RGS4 block. carbachol calcium Fluo-4; submaximal (EC20) carbachol stimulus; buffer wells 0%, carbachol control wells 100%. activity (percent), % at 10 µM. 20% of 1,900 active. AID 493000; call rule not given here;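 further: RGS4 induction absent so cells express M3R without RGS4; higher means more calcium signal and flags a non-specific hit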
RGS4 inh ctr2 – second counter-screen for RGS4 inhibitors: non-induced cells without carbachol. shares compounds with RGS4 block. HEK293 M3R/RGS4 non-induced, Fluo-4 calcium, no carbachol; normalised: buffer wells 0%, carbachol wells 100%. calcium response (agonist-mode artifact), % at 10 µM. 22% of 1,900 active. AID 493001;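 active means duplicate-averaged calcium rise in uninduced cells above buffer wells' mean plus 5 SD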
* marks the source's active call; other numbers are inactive results. This is a sample that favours compounds with a hit; in the whole collection about 4.7% have one here.

Results for COc1cccc(C2CC(c3c(-c4ccccc4)c4cc(Cl)ccc4[nH]c3=O)=NN2S(C)(=O)=O)c1OC (centres undefined) ?
MrgX1 allo act: inactive; MrgX1 antag: inactive; MrgX1 ag: inactive; Cl transport mod: -0.4; RGS4 block: 5.2*; RGS4 pot: inactive; RGS4 block valid: 9.0%*; RGS4 uninduced: inactive; RGS4 inh ctr2: 80%*

Results for Cc1ccccc1NS(=O)(=O)c1nnc(NC(=O)C(C)C)s1 ?
MrgX1 allo act: inactive; MrgX1 antag: inactive; MrgX1 ag: inactive; RGS4 block: inactive; RGS4 pot: inactive

Results for Cc1ccc(Oc2ccccc2/C=C2\SC(=O)N(C)C2=O)cc1 ?
MrgX1 allo act: inactive; MrgX1 antag: inactive; MrgX1 ag: inactive; RGS4 block: inactive; RGS4 pot: inactive

What do the screens show for `O=C1N=C2SCCN2/C1=C\c1ccc(Cl)cc1`?
MrgX1 allo act: inactive; MrgX1 antag: inactive; MrgX1 ag: inactive; Cl transport mod: -0.5; RGS4 block: 25*; RGS4 pot: inactive; RGS4 block valid: 85%*; RGS4 uninduced: inactive; RGS4 inh ctr2: inactive

How did O=C(O)c1ccc(CSc2nc3ccc(NC(=O)c4ccccc4C(=O)O)cc3s2)cc1 do in these assays?
MrgX1 allo act: inactive; MrgX1 antag: inactive; MrgX1 ag: inactive; Cl transport mod: 0.63; RGS4 block: inactive; RGS4 pot: inactive

How did C#CCOc1ccc(/C=C2/C(=O)N(c3cccc(C(=O)O)c3)N=C2C)cc1OC do in these assays?
MrgX1 allo act: inactive; MrgX1 antag: inactive; MrgX1 ag: inactive; RGS4 block: 6*; RGS4 pot: inactive; RGS4 block valid: 5.0%*; RGS4 uninduced: inactive; RGS4 inh ctr2: inactive

What do the screens show for `O=C1Nc2ccc(Br)cc2/C1=C/C(=O)c1ccc2c(c1)OCO2`?
MrgX1 allo act: inactive; MrgX1 antag: -5*; MrgX1 ag: inactive; Cl transport mod: 0.2; RGS4 block: 6.1*; RGS4 pot: inactive; RGS4 block valid: inactive; RGS4 uninduced: 41%*; RGS4 inh ctr2: inactive

What do the screens show for `COC(=O)CCC(=O)N1CCCC(CO)(Cc2ccccc2F)C1` (centres undefined)?
MrgX1 allo act: inactive; MrgX1 antag: inactive; MrgX1 ag: inactive; RGS4 block: inactive; RGS4 pot: inactive

What do the screens show for `CC(C)Sc1cc(N2CCCC2)nc(-c2ccccc2)n1`?
MrgX1 allo act: inactive; MrgX1 antag: inactive; MrgX1 ag: inactive; Cl transport mod: -0.13; RGS4 block: 6.2*; RGS4 pot: inactive; RGS4 block valid: 23%*; RGS4 uninduced: 51%*; RGS4 inh ctr2: inactive

Results for Cc1ccc(C(C)C)c(OCCNC(=O)c2ccccc2O)c1 ?
MrgX1 allo act: inactive; MrgX1 antag: inactive; MrgX1 ag: inactive; RGS4 block: inactive; RGS4 pot: inactive

How did Cc1cc(N/N=C/c2ccccc2O)nc(-c2ccccc2O)n1 do in these assays?
MrgX1 allo act: inactive; MrgX1 antag: inactive; MrgX1 ag: inactive; Cl transport mod: 0.43; RGS4 block: inactive; RGS4 pot: inactive

How did O=C(O)C1CCCN1C(=O)NC1CCCCC1 (centres undefined) do in these assays?
MrgX1 allo act: inactive; MrgX1 antag: inactive; MrgX1 ag: inactive; RGS4 block: inactive; RGS4 pot: inactive

What do the screens show for `O=C(CSc1nnc(CNC(=O)c2cccs2)o1)Nc1ccccc1F`?
MrgX1 allo act: inactive; MrgX1 antag: inactive; MrgX1 ag: inactive; RGS4 block: inactive; RGS4 pot: inactive

What do the screens show for `CCOc1cc(CNCc2ccccc2)ccc1OCc1ccc(Cl)cc1`?
MrgX1 allo act: inactive; MrgX1 antag: inactive; MrgX1 ag: inactive; RGS4 block: inactive; RGS4 pot: inactive

How did CCOC(=O)Nc1ccc2c(CNC(C)c3ccccc3OC)cc(=O)oc2c1 (centres undefined) do in these assays?
MrgX1 allo act: inactive; MrgX1 antag: inactive; MrgX1 ag: inactive; RGS4 block: inactive; RGS4 pot: inactive

How did Nc1nc(Cl)nc2c1ncn2[C@@H]1O[C@H](CO)[C@@H](O)[C@H]1O do in these assays?
MrgX1 allo act: inactive; MrgX1 antag: inactive; MrgX1 ag: inactive; Cl transport mod: -0.88; RGS4 block: 9.8*; RGS4 pot: inactive; RGS4 block valid: 47%*; RGS4 uninduced: 78%*; RGS4 inh ctr2: inactive

How did CC(=O)Nc1ccc(NC(=O)CC2Nc3cccc4cccc(c34)NC2=O)cc1 (centres undefined) do in these assays?
MrgX1 allo act: inactive; MrgX1 antag: inactive; MrgX1 ag: inactive; RGS4 block: inactive; RGS4 pot: inactive; RGS4 block valid: inactive; RGS4 uninduced: inactive; RGS4 inh ctr2: inactive

How did Clc1ccc(C2=Nn3c(nnc3-c3n[nH]c4c3CCC4)SC2)cc1 do in these assays?
MrgX1 allo act: inactive; MrgX1 antag: inactive; MrgX1 ag: inactive; Cl transport mod: 1.6; RGS4 block: inactive; RGS4 pot: inactive; RGS4 block valid: inactive; RGS4 uninduced: inactive; RGS4 inh ctr2: inactive

What do the screens show for `Cc1noc(/C=C/c2ccccn2)c1[N+](=O)[O-]`?
MrgX1 allo act: inactive; MrgX1 antag: inactive; MrgX1 ag: inactive; RGS4 block: 6.8*; RGS4 pot: inactive; RGS4 block valid: 27%*; RGS4 uninduced: 30%*; RGS4 inh ctr2: inactive

How did Cc1cc(C)n(-c2nnc(C)n2/N=C/c2ccccc2O)n1 do in these assays?
MrgX1 allo act: inactive; MrgX1 antag: inactive; MrgX1 ag: inactive; Cl transport mod: 0.22; RGS4 block: inactive; RGS4 pot: inactive

Results for CN(CC(=O)Nc1cccc(F)c1)C(=O)c1cc([N+](=O)[O-])ccc1N1CCCCC1 ?
MrgX1 allo act: inactive; MrgX1 antag: inactive; MrgX1 ag: inactive; RGS4 block: inactive; RGS4 pot: inactive
